Hits are enriched below; roughly 3.6% of the tested compounds scored in any of these assays.
STAT3 act – IL-6 driven STAT3 reporter potentiators, primary screen, U3A cells, luciferase, luminescence, MLSCN library. activation (% of control), % at 5.6 µM. IL-6 STAT3-luciferase reporter; 100% = signal with IL-6 EC80 alone. hit rate 0.91% among 190,000. AID 871, 2007;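 active = activation above the screen-wide mean of compound activation plus 3 SD, cut at about 130% in these data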;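 note: 0% = background luminescence of wells with medium and substrate only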
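Test system: STAT3-luciferase reporter U3A cells; Detection: reporter luminescence signal; Times: 1 h compound pre-exposure, 6 h IL-6 stimulation, 37 °C; Benchmarks: IL-6-only high control; Also added: IL-6 stimulus at 33 ng/mL final.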
AHR activator – AHR activators, primary screen, cell-based, luminescence, luciferase reporter, human | activation, % at 5 µM | hit rate 2.5% among 320,000 | Aryl hydrocarbon receptor (Homo sapiens), P35869 | AHR-responsive luciferase reporter cells; in the data active = activation above about 47%;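 note: 0% = vehicle wells and 100% = reference agonist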
Target sequence (P35869 whole entry, looked up): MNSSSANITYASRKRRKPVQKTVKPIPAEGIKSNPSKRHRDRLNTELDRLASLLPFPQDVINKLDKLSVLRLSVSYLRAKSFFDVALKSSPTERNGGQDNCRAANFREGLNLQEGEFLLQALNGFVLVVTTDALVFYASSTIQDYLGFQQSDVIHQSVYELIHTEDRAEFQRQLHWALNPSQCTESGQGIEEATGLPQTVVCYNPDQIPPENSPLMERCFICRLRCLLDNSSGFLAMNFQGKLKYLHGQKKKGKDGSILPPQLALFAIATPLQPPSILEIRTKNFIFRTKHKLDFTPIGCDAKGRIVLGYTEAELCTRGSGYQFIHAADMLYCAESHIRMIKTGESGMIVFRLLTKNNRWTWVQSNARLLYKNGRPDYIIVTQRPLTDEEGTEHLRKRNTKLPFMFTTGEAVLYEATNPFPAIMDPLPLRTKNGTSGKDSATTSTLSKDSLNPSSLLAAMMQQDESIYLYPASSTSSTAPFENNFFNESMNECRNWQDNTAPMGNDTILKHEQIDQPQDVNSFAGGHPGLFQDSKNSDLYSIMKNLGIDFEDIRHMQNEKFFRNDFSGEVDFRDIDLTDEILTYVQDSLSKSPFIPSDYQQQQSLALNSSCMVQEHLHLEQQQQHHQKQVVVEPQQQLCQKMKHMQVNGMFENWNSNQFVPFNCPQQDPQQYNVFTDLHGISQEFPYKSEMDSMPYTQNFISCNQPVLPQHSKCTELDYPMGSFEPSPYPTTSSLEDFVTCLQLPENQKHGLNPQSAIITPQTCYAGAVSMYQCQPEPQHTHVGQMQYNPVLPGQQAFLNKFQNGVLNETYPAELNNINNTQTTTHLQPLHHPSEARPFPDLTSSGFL
HSF1 inh – HSF1 inhibitors in luciferase reporter cells, primary screen, cell-based, NIH3T3, luminescence; NIH3T3-HGL HSE-luciferase, MG132-induced, luminescence 8 h; active compounds read low; activity change, negative = inhibition, % at 7.5 µM (by protocol); hit rate 0.77% among 300,000; AID 2098, 2009;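 active = more than half of replicate wells show activity change below -50%, luminescence cut by over half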;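 note: luciferase reports HSF-1 transcriptional activity via heat shock element; 0% = median of DMSO wells and -100% = zero luminescence signal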
PolyA inhibitor – polyadenylation inhibitors in yeast reporter cells, primary screen, luminescence, S. cerevisiae; S. cerevisiae SKY197-pL101 polyadenylation reporter, beta-gal luminescence; efflux-impaired pdr1/pdr3 knockout yeast; score 100 = 6 SD above DMSO; activity score, % at 12 µM; hit rate 0.02% among 300,000; AID 1875, 2009;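 active = lowest replicate activity score at least 50, where 100 means six control SD above control mean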;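 note: yeast exposed to compound for 9 h at 30 °C; higher score means more reporter readthrough which indicates perturbed polyadenylation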
PERK inhibitor – block of dimerizer-induced PERK translation repression, primary screen, PERK inhibitor project, CHO PERK-DD cells, SEAP luminescence, HTS | Eukaryotic translation initiation factor 2-alpha kinase 3 (Homo sapiens), Q9NZJ5 | CHO PERK-DD fusion, SEAP luminescence translation reporter | hit rate 0.17% among 220,000 | AID 1416, 2008 | inhibition, % at 5.6 µM;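 active = inhibition above the mean inhibition of all tested compounds plus 3 SD, set separately per screening campaign, cut at about 2.9% in these data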;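 note: PERK kinase domain activated by AP20187 dimerizer at 100 nM; 0% = DMSO with dimerizer and 100% = rapamycin at 8.4 µM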
Hsp70 act – Hsp70 transcriptional activators, primary screen, cell-based, HeLa, Hsp70 promoter luciferase, luminescence, 10 µM; HeLa Hsp70 promoter luciferase reporter; scaled: vehicle 0, proteasome-inhibitor control 100%; activation, % at 10 µM; hit rate 0.04% among 200,000;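 active = activation above the mean across all tested compounds plus 3 SD, cutoff set per campaign, cut at about 5.5% in these data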;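 note: 100% = MG132 at 30 µM as the positive control and 0% = DMSO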
AHR act cf – AHR activators, confirmation, cell-based, luminescence, luciferase reporter, human. shares compounds with AHR activator. human cells, AHR-responsive luciferase reporter. activation, % at 9 µM. hit rate 87% among 2,300. AID 2845, 2010; in the data active = activation above about 49%;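 note: HepG2 hepatoma cells carrying a DRE-driven firefly luciferase reporter; 0% = vehicle wells and 100% = reference agonist wells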
PXR counter – human PXR activators, counter-screen for AHR activator project, cell-based, luciferase luminescence. hit rate 88% among 2,300. cell-based PXR reporter. activation, % at 11.6 µM. shares compounds with AHR activator. AID 434939, 2010; in the data active = activation above about 11%;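 note: human hepatoma DPX-2 cells expressing full-length human PXR; 0% = DMSO and 100% = reference agonist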
* marks the source's active call; other numbers are inactive results; / = no result given.

SMILES	STAT3 act	AHR activator	HSF1 inh	PolyA inhibitor	PERK inhibitor	Hsp70 act	AHR act cf	PXR counter
COCCN(CCOC)c1nc(-c2ccc(Cl)cc2)nc2ccccc12	/	118*	-5	29	/	/	83*	70*
CCN(CC)c1nc2c(c(=O)[nH]c(=O)n2C)n1CCOc1ccccc1	/	10	-47	-1	/	/	/	/
COc1ccc(/C=N/Nc2snc(SC)c2C#N)cc1OC	104	84*	40	0	-1	0	137*	25*
Cn1c(C(=O)N2CCC(C(N)=O)CC2)cc2cc(Cl)ccc21	/	101*	-8	5	/	/	116*	/
Cc1cc(N2CCN(c3ccccc3)CC2)nc2ccccc12	/	125*	10	-1	/	/	106*	20*
COc1nc(-c2ccccc2)cc(-c2ccc(OC)c(OC)c2)n1	86	17	/	-17	-1	0	/	/
CCn1c(C)cc(/C=C2\NC(=O)N(CC(=O)Nc3cccc(C)c3)C2=O)c1C	117	80*	4	-1	-1	0	78*	16*
CCc1cc2c3c([nH]c2cc1S(=O)(=O)NCCCOC)CC(C)(C)CC3=O	/	2	3	23	/	/	/	/
Cc1cccc(NC(=S)N/N=C/c2ccc3c(c2)OCO3)c1	103	94*	31	-8	-1	0	71*	87*
CCN(Cc1nc(-c2ccc(C)cc2)no1)C(=O)c1ccco1	/	-1	7	7	/	/	/	/
COc1cccc(Nc2nc(-c3cccs3)nc3ccccc23)c1	99	88*	-9	-32	-1	0	41	68*
O=C(CN1CCCC1)Nc1sc2c(c1C(=O)Nc1ccc(Br)cc1)CCC2	/	79*	1	-17	/	/	104*	52*
CCOC(=O)N1CCC2(CC1)C(C#N)=C(N)Oc1c2sc2nc(C)cc(C)c12	99	11	5	1	0	0	/	/
COc1cccc(C(=O)Nc2c(C(N)=O)oc3ccccc23)c1	94	94*	-9	25	-1	0	133*	21*
Cc1cc(NC(=O)c2cnc3ccccn3c2=O)no1	99	/	/	/	-1	0	/	/
Cc1ccc2c(C(=O)CNc3nncs3)c(C)[nH]c2c1	/	106*	-3	15	2	/	36	17*
Cc1sc(NC(=O)c2ccc(Cl)s2)c(C(N)=O)c1C	159*	98*	24	-25	0	1	123*	24*
O=[N+]([O-])c1cccc2ccc(/C=C/c3ccc(F)cc3)nc12	135*	186*	30	-27	-1	0	229*	19*
O=C(N=C1c2ccccc2CN1c1ccc(F)c(Cl)c1)c1cccnc1Cl	95	123*	61	-7	0	1	113*	158*
O=C(c1ccccn1)N1N=C2/C(=C/c3ccccc3)CCCC2C1c1ccccc1 (stereo unspecified)	114	112*	9	8	0	0	108*	65*
Cn1cncc1C(=O)c1ccccc1	/	4	-1	-6	2	/	/	/
Cc1ccc(N=Nc2c(N)n[nH]c2N)cc1	/	6	-9	6	/	/	/	/
Cc1ccc(C)c(OCCSc2nnc(-c3cccnc3)n2N)c1	104	94*	3	24	-1	0	66*	30*
NC(=O)c1c(NC(=O)c2ccccc2F)sc2c1CCCC2	/	205*	39	0	/	/	104*	28*
Cn1c(=O)[nH]c2nnc(-c3ccc(Cl)c(Cl)c3)nc2c1=O	/	112*	2	-9	0	/	42	15*
